# The source made the active and inactive calls.
# Assays:
# Glutamate receptor 2 [1] = target: T1, Glutamate receptor 2 (Homo sapiens, UniProt P42262); assay: Allosteric modulation of human recombinant GluA2 receptor flip isoform expressed in HEK293 cells assessed as potentiation of glutamate-induced calcium influx by Fluo-4/FLIPR method; type: cell-based
# Method in brief: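 Stable GluA2 flip (unedited) cell line grown in DMEM/F12 with 10% FBS and seeded to confluence 2-3 days before use. Cells washed in HEPES buffer (pH 7.3) and loaded with 2 μM Fluo-4 AM for 60 min at room temperature. On FLIPR, compound was added 5 min before 100 μM glutamate. pEC50 and asymptotic maximum are relative to the maximal response to cyclothiazide, n ≥ 3.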
# [2] = Distribution coefficient, log D of the compound; type: physicochemical; details: octanol/water
# [3] = Kinetic solubility of the compound in phosphate buffered saline of pH 7.4; type: physicochemical
# Method in brief: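 Kinetic solubility: 10 mM DMSO stock, 5 μL diluted to 100 μL with pH 7.4 phosphate-buffered saline, equilibrated 1 h at room temperature, filtered, filtrate quantified by calibrated flow-injection chemiluminescent nitrogen detection.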
# [4] = Inhibition of human CYP450 by fluorescence assay; type: ADME
# Method in brief: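 Recombinant human CYP1A2, 2C9, 2C19, 2D6 and 3A4 bactosomes (0.1 mg/mL protein) preincubated 10 min at 37 °C in 50 mM potassium phosphate pH 7.4 with test compound (0.1–10 μM, methanol 3–4.5% final) and fluorogenic probe: ethoxyresorufin 0.5 μM (1A2), FCA 50 μM (2C9), BMC 10 μM (2C19), MMC 10 μM (2D6), DEF 1 μM or 7-BQ 25 μM (3A4). NADPH-regenerating system added; fluorescent metabolite read 10 min; rate as % control; IC50 fitted; triplicate.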
# [5] = (§1) AUC ( 0 to t) in rat at 3 mg/kg, po; type: ADME, organism-based, Plasma; design: dose 3 mg/kg, route oral; details: plasma
# [6] = Cmax in rat at 3 mg/kg, po; type: ADME, organism-based; design: dose 3 mg/kg, route oral; details: in vivo
# [7] = Clearance in rat at 3 mg/kg, po; type: ADME, organism-based; design: dose 3 mg/kg, route oral; details: in vivo
# Method in brief: (§2)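 Rats dosed orally at 3 mg/kg; blood sampled via the hepatic portal vein and heart. Estimated clearance derived from in vivo hepatic extraction, taking rat liver blood flow as 85 (mL/min)/kg.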
# [8] = Plasma protein binding in rat at 3 mg/kg, po; type: ADME, organism-based; design: dose 3 mg/kg, route oral; details: read-out: PPB (converted)
# Brain [9] = assay: Brain tissue binding in rat at 3 mg/kg, po; type: ADME, organism-based; design: dose 3 mg/kg, route oral; details: in vivo
# [10] = Apparent permeability of the compound; type: ADME; details: not told
# Method in brief: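 Artificial membrane permeability: donor holds 10 mM sample in pH 7.05 phosphate buffer with 0.5% hydroxypropylcyclodextrin. Membrane is 1.8% phosphatidylcholine and 1% cholesterol in decane. Donor and acceptor concentrations measured by LCMS after 3 h at room temperature; permeability expressed in nm/s.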
# Glutamate receptor 2 [11] = target: T1, Glutamate receptor 2; assay: Allosteric modulation of human recombinant GluA2 receptor flip isoform expressed in HEK293 cells assessed as potentiation of glutamate-induced calcium influx by Fluo-4/FLIPR method relative to cyclothiazide; type: cell-based
# Method in brief: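 Stable GluA2 flip (unedited) cells seeded to confluence 2-3 days before assay; washed in HEPES buffer (145 NaCl, 5 KCl, 2 CaCl2, 1 MgCl2, 5.5 glucose, pH 7.3), loaded with 2 μM Fluo4-AM 60 min at room temperature. FLIPR dual addition: compound 5 min before 100 μM glutamate; fluorescence rise expressed against maximal cyclothiazide response, fitted pEC50 and Asym max; n ≥ 3.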
# Rattus norvegicus [12] = assay: Neurotoxicity in Lister Hooded rat assessed proconvulsant effect at 150 mg/kg, ip by MEST test; type: toxicity, organism-based; design: dose 150 mg/kg, route intraperitoneal; details: in vivo
# Method in brief: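 Male Lister Hooded rats pretreated with compound, saline vehicle or picrotoxin 30 min before corneal electroshock (CC50 about 60–70 mA, 0.1 ms); tonic and tonic-clonic seizure threshold scored; brain concentrations taken from satellite rats sampled right after testing.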
# Brain [13] = assay: Drug level in Lister Hooded rat assessed per gram of tissue at 150 mg/kg, ip; type: ADME, organism-based; design: dose 150 mg/kg, route intraperitoneal; details: in vivo
# Method in brief: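 Male Lister Hooded rats pretreated 30 min before the maximal electroshock threshold test with compound or saline vehicle; picrotoxin served as positive control. Corneal current applied, CC50 about 60-70 mA, 0.1 ms. Brain levels measured in satellite rats sampled immediately after testing.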
# in vivo = details: rat, brain and blood, po, 3 mg/kg
# Rattus norvegicus [14] = assay: Cognitive enhancing effect in Wistar rat assessed as reversal of scopolamine-induced amnesic deficit at 10 to 30 mg/kg, ip by passive avoidance test
# Cytochrome P450 2D6 = Cytochrome P450 2D6 (Homo sapiens, UniProt P10635); assay: Inhibition of human CYP2D6 by fluorescence assay; type: ADME
# Method in brief: (§3)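 Recombinant human CYP bactosomes (0.1 mg/mL) in 50 mM potassium phosphate pH 7.4, preincubated 10 min at 37 °C with test compound (0.1-10 μM, 7 concentrations) and fluorogenic substrate. Substrates: ethoxyresorufin 0.5 μM (1A2), FCA 50 μM (2C9), BMC 10 μM (2C19), MMC 10 μM (2D6), DEF 1 μM or 7-BQ 25 μM (3A4). Reaction started with NADPH regenerating system; metabolite formation read over 10 min. IC50 from percent of control rate; miconazole control; triplicate.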
# Rattus norvegicus [15] = assay: as §1; type: ADME, organism-based, Plasma; design: dose 3 mg/kg, route oral; details: in vivo
# Cytochrome P450 2C19 = Cytochrome P450 2C19 (Homo sapiens, UniProt P33261); assay: Inhibition of human CYP2C19 by fluorescence assay; type: ADME; method in brief: as §3
# Cytochrome P450 2C9 = Cytochrome P450 2C9 (Homo sapiens, UniProt P11712); assay: Inhibition of human CYP2C9 by fluorescence assay; type: ADME; method in brief: as §3
# Cytochrome P450 1A2 = target: T2, Cytochrome P450 1A2 (Homo sapiens, UniProt P05177); assay: Inhibition of human CYP1A2 by fluorescence assay; type: ADME; method in brief: as §3
# T2 sequence (P05177 whole entry): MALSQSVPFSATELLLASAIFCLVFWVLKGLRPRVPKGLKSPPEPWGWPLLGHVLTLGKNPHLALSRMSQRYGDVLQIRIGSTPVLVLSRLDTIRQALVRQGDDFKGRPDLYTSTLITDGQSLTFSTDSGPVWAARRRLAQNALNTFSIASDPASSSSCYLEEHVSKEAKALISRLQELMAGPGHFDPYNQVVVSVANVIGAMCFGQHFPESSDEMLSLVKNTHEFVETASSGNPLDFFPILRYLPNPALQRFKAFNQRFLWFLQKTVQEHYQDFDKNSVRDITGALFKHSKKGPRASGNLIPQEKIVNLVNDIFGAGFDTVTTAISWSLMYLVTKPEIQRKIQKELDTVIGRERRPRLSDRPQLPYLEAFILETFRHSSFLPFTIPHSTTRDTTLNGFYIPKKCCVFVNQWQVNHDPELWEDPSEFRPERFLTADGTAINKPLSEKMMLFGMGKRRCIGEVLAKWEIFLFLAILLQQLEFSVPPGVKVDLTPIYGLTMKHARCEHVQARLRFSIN
# Cytochrome P450 3A4 = Cytochrome P450 3A4 (Homo sapiens, UniProt P08684); assay: Inhibition of human CYP3A4 by fluorescence assay; type: ADME; method in brief: as §3
# [16] = Distribution coefficient, log D of the compound at pH 7.4; type: physicochemical; details: octanol/water
# [17] = AUC (0 to t) in rat blood at 3 mg/kg, po; type: ADME, organism-based; design: dose 3 mg/kg, route oral; details: whole blood
# [18] = Cmax in rat blood at 3 mg/kg, po; type: ADME, organism-based; design: dose 3 mg/kg, route oral; details: whole blood
# [19] = Blood Clearance in rat at 3 mg/kg, po; type: ADME, organism-based; design: dose 3 mg/kg, route oral; details: whole blood; method in brief: as §2
# Brain [20] = assay: Drug level in Lister Hooded rat assessed per gram of tissue at 1 mg/kg, ip; type: ADME, organism-based; design: dose 1 mg/kg, route intraperitoneal; details: in vivo
# Method in brief: (§4)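 Male Lister Hooded rats (n = 9-12/group) tested for reversal of a 24 h delay-induced deficit in novel object recognition. Significant doses flagged. Brain concentrations measured in the study animals at the end of the test.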
# Brain [21] = assay: Drug level in Lister Hooded rat assessed per gram of tissue at 3 mg/kg, ip; type: ADME, organism-based; design: dose 3 mg/kg, route intraperitoneal; details: in vivo; method in brief: as §4
# Brain [22] = assay: Drug level in Lister Hooded rat assessed per gram of tissue at 10 mg/kg, ip; type: ADME, organism-based; design: dose 10 mg/kg, route intraperitoneal; details: in vivo; method in brief: as §4
# Brain [23] = assay: Drug level in Lister Hooded rat assessed per gram of tissue at 0.3 mg/kg, ip; type: ADME, organism-based; design: dose 0.3 mg/kg, route intraperitoneal; details: in vivo; method in brief: as §4
# Rattus norvegicus [24] = assay: Cognitive enhancing effect in Wistar rat assessed as reversal of scopolamine-induced amnesic deficit at 30 mg/kg, ip by passive avoidance test
# Chain of Cytochrome P450 2D6 (P10635 whole entry): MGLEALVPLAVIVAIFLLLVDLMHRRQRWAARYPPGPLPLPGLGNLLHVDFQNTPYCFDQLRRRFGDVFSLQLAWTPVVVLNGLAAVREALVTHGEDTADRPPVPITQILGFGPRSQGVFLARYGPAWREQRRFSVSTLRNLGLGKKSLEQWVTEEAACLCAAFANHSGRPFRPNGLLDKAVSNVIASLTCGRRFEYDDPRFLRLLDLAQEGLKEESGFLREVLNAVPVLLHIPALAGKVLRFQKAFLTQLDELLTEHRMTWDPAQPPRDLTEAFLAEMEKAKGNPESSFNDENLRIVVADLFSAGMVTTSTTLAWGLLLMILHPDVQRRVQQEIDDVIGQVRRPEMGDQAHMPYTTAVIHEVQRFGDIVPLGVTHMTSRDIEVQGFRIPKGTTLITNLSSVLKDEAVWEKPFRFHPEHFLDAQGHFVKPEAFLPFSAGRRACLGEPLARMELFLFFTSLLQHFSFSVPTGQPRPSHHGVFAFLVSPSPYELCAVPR
# T1 sequence (P42262 whole entry, canonical isoform): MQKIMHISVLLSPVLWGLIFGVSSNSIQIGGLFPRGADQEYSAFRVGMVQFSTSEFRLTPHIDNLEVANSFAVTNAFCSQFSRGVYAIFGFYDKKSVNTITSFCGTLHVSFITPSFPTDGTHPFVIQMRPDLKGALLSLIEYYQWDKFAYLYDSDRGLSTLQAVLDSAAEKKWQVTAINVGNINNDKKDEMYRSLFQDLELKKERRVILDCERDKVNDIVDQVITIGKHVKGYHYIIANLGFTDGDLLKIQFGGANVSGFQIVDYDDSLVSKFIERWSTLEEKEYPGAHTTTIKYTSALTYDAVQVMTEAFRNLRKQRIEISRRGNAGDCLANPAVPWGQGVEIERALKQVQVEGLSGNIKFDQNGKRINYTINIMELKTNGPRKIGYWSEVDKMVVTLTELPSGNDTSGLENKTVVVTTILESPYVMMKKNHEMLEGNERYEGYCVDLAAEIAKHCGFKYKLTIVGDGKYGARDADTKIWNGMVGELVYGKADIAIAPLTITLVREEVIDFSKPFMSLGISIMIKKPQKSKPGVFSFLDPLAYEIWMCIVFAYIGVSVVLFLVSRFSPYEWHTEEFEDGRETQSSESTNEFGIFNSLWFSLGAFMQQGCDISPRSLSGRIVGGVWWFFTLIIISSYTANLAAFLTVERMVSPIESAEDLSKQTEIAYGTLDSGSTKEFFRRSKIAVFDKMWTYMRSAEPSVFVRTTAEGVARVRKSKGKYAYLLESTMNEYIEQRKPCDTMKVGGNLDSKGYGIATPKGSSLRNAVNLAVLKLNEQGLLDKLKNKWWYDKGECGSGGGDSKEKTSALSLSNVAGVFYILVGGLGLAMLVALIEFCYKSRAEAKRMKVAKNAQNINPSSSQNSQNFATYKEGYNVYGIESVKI
# Chain of Cytochrome P450 2C9 (P11712 whole entry): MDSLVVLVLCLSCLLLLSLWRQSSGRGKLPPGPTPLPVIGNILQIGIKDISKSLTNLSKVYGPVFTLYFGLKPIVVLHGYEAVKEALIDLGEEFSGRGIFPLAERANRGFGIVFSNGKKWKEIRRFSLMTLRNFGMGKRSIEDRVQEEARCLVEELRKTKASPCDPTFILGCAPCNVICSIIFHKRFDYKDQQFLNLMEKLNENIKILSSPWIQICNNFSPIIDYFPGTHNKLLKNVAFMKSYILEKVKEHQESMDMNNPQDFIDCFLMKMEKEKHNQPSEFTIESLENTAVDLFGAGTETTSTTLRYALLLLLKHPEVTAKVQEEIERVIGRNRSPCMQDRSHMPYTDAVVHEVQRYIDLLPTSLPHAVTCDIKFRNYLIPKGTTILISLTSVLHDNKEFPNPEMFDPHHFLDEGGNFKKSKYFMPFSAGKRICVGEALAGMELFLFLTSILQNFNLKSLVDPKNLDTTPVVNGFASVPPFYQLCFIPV
# Chain of Cytochrome P450 3A4 (P08684 whole entry): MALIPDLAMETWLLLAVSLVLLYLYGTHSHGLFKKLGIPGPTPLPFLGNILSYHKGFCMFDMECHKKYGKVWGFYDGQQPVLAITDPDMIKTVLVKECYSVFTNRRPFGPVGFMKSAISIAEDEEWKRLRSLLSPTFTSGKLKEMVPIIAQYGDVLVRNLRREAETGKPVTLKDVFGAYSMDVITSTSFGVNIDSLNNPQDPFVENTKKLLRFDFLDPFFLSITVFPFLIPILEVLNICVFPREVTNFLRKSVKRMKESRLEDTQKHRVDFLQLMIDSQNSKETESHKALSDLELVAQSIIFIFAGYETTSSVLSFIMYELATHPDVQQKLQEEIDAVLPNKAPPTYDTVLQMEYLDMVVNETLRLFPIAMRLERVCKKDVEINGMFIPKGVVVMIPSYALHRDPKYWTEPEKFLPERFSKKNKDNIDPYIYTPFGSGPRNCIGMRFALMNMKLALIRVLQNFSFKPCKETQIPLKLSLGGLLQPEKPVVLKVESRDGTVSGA
# Chain of Cytochrome P450 2C19 (P33261 whole entry): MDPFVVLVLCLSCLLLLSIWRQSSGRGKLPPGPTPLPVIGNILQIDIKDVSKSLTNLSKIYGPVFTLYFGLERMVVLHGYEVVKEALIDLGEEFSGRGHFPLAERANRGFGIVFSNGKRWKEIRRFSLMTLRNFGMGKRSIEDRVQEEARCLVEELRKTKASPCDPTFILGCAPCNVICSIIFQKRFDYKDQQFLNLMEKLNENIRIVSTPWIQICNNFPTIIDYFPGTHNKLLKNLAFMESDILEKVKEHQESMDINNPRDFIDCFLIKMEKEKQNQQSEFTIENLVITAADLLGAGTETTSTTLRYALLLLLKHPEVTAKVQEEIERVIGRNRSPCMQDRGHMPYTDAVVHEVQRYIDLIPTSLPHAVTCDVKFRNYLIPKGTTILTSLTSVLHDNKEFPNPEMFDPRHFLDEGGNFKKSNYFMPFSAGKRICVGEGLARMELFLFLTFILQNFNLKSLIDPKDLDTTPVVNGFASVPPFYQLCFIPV
SMILES,EC50 (Glutamate receptor 2 [1]) [µM],logD [2],solubility kinetic [3] [µg/mL],Cmax [6] [ng/mL],fraction unbound [8],Brain tissue binding (% bound) (Brain [9]) [%],Papp [10] [×10⁻⁶ cm/s],Activity (Glutamate receptor 2 [11]) [%],Activity (Rattus norvegicus [12]),Drug uptake (Brain [13]) [ng/g],Kp (in vivo),IC50 (Cytochrome P450 2D6) [µM],IC50 (Cytochrome P450 2C19) [µM],IC50 (Cytochrome P450 2C9) [µM],IC50 (Cytochrome P450 1A2) [µM],IC50 (Cytochrome P450 3A4) [µM],logD [16],AUC(0-t) [17] [ng·h/mL],Cmax [18] [ng/mL],CL/F [19] [mL/min/kg],other results
O=C(c1ccc(-n2nc(C(F)(F)F)c3c2CCCC3)cc1)N1CCOCC1,> 20,3.1,123,586,0.026,96.8,45.5,81,Non-toxic,7168,1.2,–,–,–,–,–,–,–,–,–,IC50 [4]: > 10 µM; AUC(0-t) [5]: 1980 ng·h/mL; CL/F [7]: 14 mL/min/kg; Activity (Rattus norvegicus [14]): inactive
CS(=O)(=O)NCc1ccc(-n2nc(C(F)(F)F)c3c2CCCC3)cc1,7.94,2.5,103,197,0.021,99.2,33.5,112,Non-toxic,5074,1.6,–,–,–,–,–,–,–,–,–,IC50 [4]: > 10 µM; AUC(0-t) [5]: 416 ng·h/mL; CL/F [7]: 43 mL/min/kg
CN(C)C(=O)c1ccc(-n2nc(C(F)(F)F)c3c2CCCC3)cc1,25.1,3,138,50,0.048,98.2,–,94,–,–,1.3,6,–,–,–,–,–,–,–,–,AUC (Rattus norvegicus [15]): 78 ng·h/mL
O=C(c1ccc(-n2nc(C(F)(F)F)c3c2CCOC3)cc1)N1CCCC1,> 20,–,192,–,0.137,88.4,49.5,81,Non-toxic,22525,–,> 10,> 10,> 10,> 10,> 10,2.4,1330,551,6,Drug uptake (Brain [20]): 228 ng/g; Drug uptake (Brain [21]): 983 ng/g; Drug uptake (Brain [22]): 2609 ng/g; Activity (Rattus norvegicus [14]): Active
O=C1CCCN1Cc1c(F)cc(-n2nc(C(F)(F)F)c3c2CCOC3)cc1F,20,–,207,–,0.064,96.3,47,120,Non-toxic,8988,–,> 10,> 10,> 10,> 10,> 10,2.5,481,76,22,Drug uptake (Brain [23]): 22 ng/g; Drug uptake (Brain [20]): 79 ng/g; Drug uptake (Brain [21]): 386 ng/g; Drug uptake (Brain [22]): 1413 ng/g; Activity (Rattus norvegicus [24]): Active
CN1CCc2c(C(F)(F)F)nn(-c3ccc(CN4CCCC4=O)cc3)c2C1,39.8,–,93,–,0.142,63,43,102,–,–,–,> 10,> 10,> 10,> 10,> 10,2,294,131,22,–
O=C1CCCN1Cc1ccc(-n2nc(C(F)(F)F)c3c2CCOC3)cc1,10,–,215,–,0.16,87.9,47,138,–,–,–,> 8,> 8,> 8,> 8,> 8,2.4,972,808,41,–
O=C(c1ccc(-n2nc(C(F)(F)F)c3c2COCC3)cc1)N1CCCC1,100,–,104,–,0.067,95.5,49,75,–,–,–,> 10,> 10,> 10,> 10,> 10,2.6,733,225,13,–
